# A selection: hits, their analogues and other compounds. The true share with any hit is near 2.3%.
# TRPC4 act: activators of mouse TRPC4 channel, primary screen, Fluo4 calcium, HEK293 TRPC4beta/mu-opioid cells; Short transient receptor potential channel 4 (Mus musculus), Q9QUQ5; AID 2237, 2010; B-score at 10 µM; Fluo4 calcium fluorescence; hits give high values; hit rate 0.49% among 310,000;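 active = B-score above 5 SD of library B-scores, and initial fluorescence ratio not above library mean plus 5 SD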;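 also: positive B-score marks a calcium rise read as TRPC4 activation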
#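 Assay system: HEK293 stable line with TRPC4beta plus mu-opioid receptor; schedule: 45 min room-temperature Fluo4 loading, 110 s read; technique: kinetic Fluo4 calcium fluorescence; evaluation: integrated baseline-normalised fluorescence ratio, converted to per-well B score; controls: buffer (low) and maximal DAMGO (high)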
# TRPC4 block: inhibitors of mouse TRPC4 channel, primary screen, Fluo4 calcium, HEK293 TRPC4beta/mu-opioid cells. Short transient receptor potential channel 4 (Mus musculus), Q9QUQ5. DAMGO-evoked Fluo4 calcium flux; hits give low values. B-score at 10 µM. hit rate 0.39% among 300,000. AID 2247, 2010;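 active = B-score over 3 SD under the library average, no early fluorescence shift, positive overall ratio signal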
#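 Material: HEK293 cells with stable TRPC4beta plus mu-opioid receptor expression; probe or stimulus: DAMGO in two steps, submaximal then maximal; technique: Fluo4 calcium fluorescence by kinetic imaging, 5 s 1 Hz baseline; measure: integrated fluorescence ratio relative to baseline, converted to per-well B score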
# TRPC6 inh: mouse TRPC6 channel inhibitors, primary screen, cell-based, HEK293, membrane potential dye; Short transient receptor potential channel 6 (Mus musculus), Q61143; ACh-evoked depolarization; hits give low values; B-score at 10 µM; hit rate 1.1% among 310,000; AID 2553, 2010;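 active = B-score under library mean minus 3 SD, initial fluorescence not abnormally high, positive integrated signal ratio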;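 also: B-score derived from integrated fluorescence ratio over the kinetic read; more negative B-score means stronger inhibition of depolarization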
# TRPC4 PAM: positive allosteric modulators of TRPC4, primary screen, cell-based, mouse TRPC4beta, HEK293 mu-opioid, Fluo-4 calcium; Short transient receptor potential channel 4 (Mus musculus), Q9QUQ5; DAMGO EC20, Fluo-4 Ca2+ flux; hits give high values; hit rate 0.42% among 310,000; B-score at 10 µM; AID 2227, 2009;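 active = B-score of calcium response area above 5 SD of library B-scores, with initial fluorescence ratio within 5 SD of library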
# TRPC6 act: mouse TRPC6 channel activators, primary screen, cell-based, HEK293, membrane potential dye. Short transient receptor potential channel 6 (Mus musculus), Q61143. HEK293-TRPC6 membrane potential dye fluorescence; hits give high values. B-score at 10 µM. hit rate 0.13% among 310,000. AID 2550, 2010;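 active = B-score of the integrated fluorescence ratio above library mean plus 3 SD, and starting fluorescence ratio within library mean plus 5 SD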;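 also: higher score means more depolarization so channel activation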
# Hits are given with their value; - = inactive.
SMILES,TRPC4 act,TRPC4 block,TRPC6 inh,TRPC4 PAM,TRPC6 act
Cc1cc(NCCCN(C)C)n2c(nc3ccccc32)c1C#N,-,-,-,-,-
NC(=S)N/N=C/c1ccc(Br)o1,-,-,-,10,-
Cc1cc(N2CCN(C)CC2)n2cc(-c3ccc(F)cc3)nc2n1,-,-,-,15,-
CCn1c(CN2CCN(Cc3ccc(C)cc3)C(CCO)C2)nc2ccccc21 (stereo not given),172,-,-,-,-
Cc1ccc(S(=O)(=O)N(Cc2ccccc2)c2ccccc2C(=O)N2CCCCC2)cc1,-,-,-,-,-
Cc1ccc(S(=O)(=O)N(CC(=O)c2ccc(Cl)cc2)C(=O)N2CCN(C)CC2)cc1,-,-,-,-,-
Cc1ccccc1-n1c(SCc2cccc(F)c2)nc2[nH]ncc2c1=O,-,-,-,13,-
CC1CC(C)CN(CCCNC(=O)c2ccc3c(c2)N(Cc2ccccc2)C(=O)c2ccccc2S3=O)C1 (stereo not given),85,-,-,-,-
CN(C)CCN(C(=O)c1cccc(Cl)c1)c1nc2c(Cl)cccc2s1,-,-,-,11,-
Clc1cccc(OCCN2CCNCC2)c1,97,-,-,-,-
CC1CCN(CCc2nc3cc(NC(=O)COc4ccc([N+](=O)[O-])cc4)ccc3n2C)CC1,-,-,-,-,-
CN1CCN(S(=O)(=O)c2ccc(NC(=O)c3cccc(F)c3)cc2)CC1,-,-,-,-,-
Cc1ccc(S(=O)(=O)Nc2ccc(C(=O)N3CCCC3)cc2)cc1,-,-,-,-,-
CCn1c(-c2ccccc2)csc1=Nc1ccc(O)cc1,-,-5,-,-,-
CC(C)C1CC(CCNCc2ccc3c(c2)OCO3)(c2ccccc2)CCO1 (stereo not given),122,-,-,-,-
OCCC1CN(Cc2ccc3nsnc3c2)CCN1CCc1ccccc1 (stereo not given),43,-,-,-,-
CN(C)/C=C1\C(=O)N(c2ccc([N+](=O)[O-])cc2)N=C1c1ccccc1,47,-6,-,-,-
COC(=O)C(Cc1cccc(C)n1)(c1ccccc1)c1ccccc1,-,-7,-,-,-
COC(=O)c1[nH]c2ccc(C)cc2c1NC(=O)C(C)N1CCN(C2CCCCC2)CC1 (stereo not given),-,-,-,-,-
Cc1cc(OCCCCCNCCO)cc(C)c1Cl,-,-,-,-,-
COc1ccc(NS(=O)(=O)c2cc3c4c(c2)C(C)C(=O)N4CCC3)cc1 (stereo not given),-,-,-,-,-
CCN1CCN(c2ccc(NC(=O)c3ccc(Br)o3)cc2)CC1,-,-,-,-,-
CC(C)c1c(O)nc(SCC(=O)N2CCOCC2)[nH]c1=O,-,-,-,-,-
CCOc1cccc(CNCCO)c1OCc1ccc(Cl)cc1,-,-7,-,-,-
O=C(COC(=O)c1nc(Cl)ccc1Cl)c1ccccc1Cl,-,-,-,137,-
SMILES,TRPC4 act,TRPC4 block,TRPC6 inh,TRPC4 PAM,TRPC6 act
Cc1cc(Br)ccc1OCCN1CCCC1,-,-,-,15,-
CCCN(CCC)CCCNC(=O)c1ccc2c(c1)N(CC)C(=O)c1ccccc1S2=O (stereo not given),66,-,-,-,-
COc1ccccc1CCC(=O)Nc1cc(S(=O)(=O)N2CCCCC2)ccc1N1CCN(C)CC1,134,-,-,-,-
COc1ccc(C2=NS(=O)(=O)N(C)C(C(=O)NCc3ccc4c(c3)OCO4)=C2)cc1OC,-,-,-,-,-
O=C(NNC(=S)NC(=O)c1ccccc1)c1ccc([N+](=O)[O-])cc1,56,-,-,-,-
O=c1c2ccccc2nnn1CSc1nnc(-c2cccnc2)n1-c1ccccc1F,-,-,-,-,-
CC(C)c1cc(=O)[nH]c(N2CCN(Cc3ccc4c(c3)OCO4)CC2)n1,-,-,-,-,-
Cc1nn(-c2cc(N3CCCCCC3)ccc2[N+](=O)[O-])c(=O)c2ccccc12,-,-,-,-,-
COc1cc(/C=C2\C(C)=C(C#N)c3nc(N)c(C#N)c(C)c32)ccc1OCC(=O)O,-,-,-,-,-
CCCn1c2ccc(F)cc2c2nnc(SCCN3CCCCC3)nc21,-,-,-,-,-
COC(=O)[C@H]1[C@H](c2ccccc2)[C@H](C(=O)OC)O[C@H]1c1ccccc1,-,-,-,-,-
CN(Cc1cnn(C)c1)C(=O)c1ccc(OC2CCN(CCc3ccccc3)CC2)cc1,-,-6,-,-,-
C=CCN(c1ccccc1)S(=O)(=O)c1cccc(C(=O)NC2CCC(O)CC2)c1 (stereo not given),-,-,-,-,-
Cc1cc(C)c(S(=O)(=O)c2c(C)cccc2C)c(OCC(C)C)n1,-,-,-,-,-
Cc1ccc(-c2cc(C(=O)NCCCN3CCCC3)c3ccccc3n2)cc1C,-,-,-,15,-
Cc1cc2nc(N3CCN(C(=O)c4cccs4)CC3)sc2cc1C,-,-,-,-,-
CCOC(=O)C(=O)Nc1ccc(OCc2ccccc2)cc1,-,-,-,-,-
COc1ccc(CN2CC(C(=O)N3CC(C)CC(C)C3)CC2=O)cc1 (stereo not given),-,-,-,-,-
CC(=O)N1N=C(c2ccc(C)o2)CC1c1cccc(F)c1 (stereo not given),-,-,-,-,-
Cc1cccc(NC2CCCCC2NS(=O)(=O)c2ccccc2)c1 (stereo not given),-,-,-,13,-
CCN(CC(=O)Nc1ccc(NC(C)=O)cc1)C(=O)CCCSc1nc2ccccc2[nH]1,-,-,-,-,-
CCn1c2ccccc2c2nnc(NN)nc21,45,-,-,15,-
CSCCC(=O)NC1CCCN(CCc2ccccc2)C1 (stereo not given),-,-,-,-,-
Cc1ccc2cc(CN(CCN3CCOCC3)Cc3nnnn3Cc3ccco3)c(=O)[nH]c2c1C,-,-,-,-,-
CCOc1ccc(NC(=O)C2CCN(S(=O)(=O)c3ccc4c(c3)C(C)(C)C(=O)N4C)CC2)cc1,-,-,-,-,-
O=C(NNC(=S)NC(=O)c1ccc(Br)cc1)c1cccc([N+](=O)[O-])c1,-,-,-,-,-
Cc1ccc(Cl)cc1N1CCN(Cc2nc3ccsc3c(=O)[nH]2)CC1,-,-,-,28,-
COCC(=O)N(C)c1nnc(-c2cnccn2)s1,-,-,-,-,-
Cc1cccc2cc(C(c3nnnn3Cc3ccccc3)N3CCN(C)CC3)c(=O)[nH]c12 (stereo not given),47,-,-,-,-

# Assay outcomes from PubChem.
